One series relates to P. falciparum 3D7. In words: P. falciparum 3D7 3H-hypoxanthine incorporation growth inhibition assay. Format: cell-based. The settings on record: Plasmodium falciparum, 3D7, 48 h, read-out: P. falciparum 3D7 IC50.
The subject of the next series is P. knowlesi A1H.1. The experiment in a line: P. knowlesi A1H.1 3H-hypoxanthine incorporation growth inhibition assay. As to conditions: Plasmodium knowlesi, 48 h, read-out: P. knowlesi A1H.1 IC50. Format: cell-based.
For a further series, the system named is Plasmodium parasites. The experiment in a line: Ratios derived from Table 1 IC50 values. Format: cell-based.
Series [1] deals with free L. donovani promastigotes. The experiment in a line: Resazurin reduction assay, L. donovani promastigotes. As to conditions: for inhibition at 20 µM: Leishmania donovani, read-out: inhibition of free L. donovani promastigotes. The format is cell-based, Leishmania donovani.
For another series, the system named is S. mansoni adult worms. The experiment in a line: Adult worm pair stability and egg laying in culture. The format is cell-based, Schistosoma mansoni. In outline: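 S. mansoni adult worm pairs kept in culture with test compound at 10 μM. Pairing and egg laying expressed as mean % of DMSO control (set to 100%). Praziquantel (10 μM) served as control. Run in triplicate on two separate occasions.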

A further series relates to P. berghei QIMR. In words: In vivo anti-Plasmodium efficacy in infected BALB/c mice. As to conditions: for peripheral blood parasitemia compared to vehicle-only control mice: 25 mg/kg oral gavage twice daily for four days; for days after infection with significant reduction in parasitemia (P < 0.05): 25 mg/kg orally twice daily for four days. In outline:
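Female BALB/c mice, 6–8 weeks old, six per group, infected i.p. with […] P. berghei QIMR-infected erythrocytes from a passage mouse. Oral gavage of 25 mg/kg test compound in DMSO/PBS (100 μL) twice daily for four days, starting 2 h p.i. with 4 h between doses. Chloroquine 10 mg/kg oral twice daily for three days. Giemsa thin smears read daily from day 4 (>800 erythrocytes per mouse).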

Series [2] can be described thus: Oral pharmacokinetics in humans. The format is in vivo.
Series [3] relates to human Neonatal Foreskin Fibroblast (NFF) cells. The settings on record: read-out: NFF IC50; previously published; ref Engel et al., 2015; cited from earlier work.
For series [4], the system named is Human Embryonic Kidney (HEK 293) cells. As to conditions: read-out: HEK 293 IC50; previously published; ref Engel et al., 2015; cited from earlier work.
For series [5] the following is noted: cited from earlier work.
Series [6] is described as follows: Oral pharmacokinetics in mice. The settings on record: mice dosed orally with 50 mg/kg; ref Yeo et al., 2007.
The conditions of series [7]: female BALB/c nude mice, oral 50 mg/kg; ref Yeo et al., 2007; cited from earlier work.
[8] abbreviates: humans, 15–80 mg oral panobinostat, ref Prince et al., 2009.
The mark [9] stands for this setting: humans, 200–600 mg oral vorinostat, ref Kavanaugh et al., 2010.

The text below walks through data of publication PMC5241585 (International Journal for Parasitology: Drugs and Drug …, 2016).

Where two headings read alike, the source gives them in different places. Marks after values point to notes of the source that are not given here.

As for `Cc1[nH]c2ccccc2c1CCNCc1ccc(/C=C/C(=O)NO)cc1` [Panobinostat], the 50% inhibitory concentration (IC50) in the series on P. falciparum 3D7 is 4 nM; with P. knowlesi A1H.1, 9 nM; in series [3], 70 nM; in series [4] it was 180 nM. Also, the “greater inhibitory potency against Plasmodium parasites in vitro than vorinostat” value in the series with Plasmodium parasites (from Table 1 IC50 values) is 40–60 fold. The inhibition at 20 µM in [1] lay in the range of 20 to 35%. For the same compound, the inhibition at 10 µM in the series on S. mansoni adult worms (Schistosoma mansoni, read-out: inhibition of adult worm pairing) was 30 to 40%; in the series on S. mansoni adult worms (Schistosoma mansoni, read-out: inhibition of egg production), approximately 50%. Further, the “peripheral blood parasitemia compared to vehicle-only control mice” value with P. berghei QIMR is “significant reduction”. Moreover, in the series on P. berghei QIMR (25 mg/kg oral gavage twice daily, days 4-10), the “reduction in mean peripheral parasitemia compared to vehicle-only control” value was 2–3 fold. The “survival compared to vehicle control group” value with P. berghei QIMR (25 mg/kg oral gavage twice daily, p = 0.0013) is recorded as “significantly improved”. In the series with P. berghei QIMR, the “days after infection with significant reduction in parasitemia (P < 0.05)” value lay in the range of 4 to 10 days. In addition, the “half-life in humans compared to mice” value in series [2] (from Table 2 values) is recorded as 6–10 fold. For the same compound, the “oral bioavailability (F%) in humans compared to mice” value in [2] (from Table 2 values) is “approximately five”. Moreover, the maximum concentration (Cmax) in series [2] (human, in vivo, po, 20 mg) is approximately 70 nM; in [5] (setting [8]) it was 23 to 71 ng/mL. Further, the “adverse effects in humans” value in [5] (20 mg oral dose, ref FARYDAK product sheet (Novartis)) is on record as “adverse effects are commonly reported”. For the same compound, in series [5] (setting [8]), the “AUC0−∞” value is given as 183–373 ng⋅h/mL. In series [5] (setting [8]), the t1/2 is listed as 16–30 ^d h. The “mean Cmax” value in series [5] (humans, single oral dose 20 mg, ref European Medicines Agency, 2015) is 24.3 (±12) ng/mL. For the same compound, the “half-life longer than vorinostat” value in series [6] is reported as more than 2 fold.
For `CCN(CC)CCCC(C)Nc1ccnc2cc(Cl)ccc12` (stereo not drawn) [Chloroquine], the concentration for half-maximal inhibition (IC50) in the series on P. falciparum 3D7 was 10 nM; in the series on P. knowlesi A1H.1, 10 nM; in [3], 48900 nM. For the same compound, the peripheral blood parasitemia result with P. berghei QIMR (10 mg/kg orally twice daily beginning 2 h p.i., data not shown) is given as “did not develop detectable peripheral blood parasitemia”.
`C/C=C1\NC(=O)[C@H]2CSSCC/C=C/[C@H](CC(=O)N[C@H](C(C)C)C(=O)N2)OC(=O)[C@H](C(C)C)NC1=O` [Romidepsin]: the half-maximal inhibitory concentration (IC50) in the series with P. falciparum 3D7 is 140 nM; in the series on P. knowlesi A1H.1 it was 210 nM; in series [3] it was 1 nM; in [4], less than 5 nM. In the series on Plasmodium parasites (P. knowlesi vs human cells, in abstract), the “selectivity for the parasite over NFF or HEK 293 cells” value was “not selective”. In [1] (20 μM), the “inhibition of free L. donovani promastigotes” value is given as “no growth inhibition”. Further, the “inhibition of adult worm pairing” value in the series with S. mansoni adult worms (10 μM) is reported as “completely inhibited”. Moreover, the “inhibition of egg production” value with S. mansoni adult worms (10 μM) is listed as “completely inhibited”.
With `O=C(C1CCCCC1)N1CC(=O)N2CCc3ccccc3C2C1` (stereo not drawn) [praziquantel], the “effect on adult worms” value in the series on S. mansoni adult worms (10 μM) is on record as “induced the death of adult worms”. Moreover, in the series with S. mansoni adult worms (Schistosoma mansoni, read-out: adult worm viability), the viability at 10 µM turned out to be 10%.
On to `O=C(/C=C/c1cccc(S(=O)(=O)Nc2ccccc2)c1)NO` [Belinostat], for which the 50% inhibitory concentration (IC50) with P. falciparum 3D7 was 170 nM; in the series on P. knowlesi A1H.1 it was 190 nM; in [3], 2370 nM; in series [4], 1420 nM. Moreover, the inhibition at 20 µM in [1] fell in the range of 20 to 35%.
`O=C(CCCCCCC(=O)Nc1ccccc1)NO` [Vorinostat]: in the series with P. berghei QIMR, the “peripheral blood parasitemia compared to vehicle-only control mice” value is on record as “significant reduction” and the “days after infection with significant reduction in parasitemia (P < 0.05)” value lay in the range of 4 to 7 days. Besides, in [7], the “AUC0−∞” value is 619 ng⋅h/mL. Further, in [5] (setting [9]), the “AUC0−∞” value is 1698 ng⋅h/mL and the peak concentration (Cmax) is recorded as 658 ng/mL.
